Results: publication PMC5422321 (Drug Design, Development and Therapy, 2017)
Where “and” joins values, the source holds several entries; their conditions need not be identical. Equal entries are not always repeated. Where two headings read alike, the source gives them in different places.

What was measured:
[1] = system: α-tubulin acetylation in PC-3 cells; experiment: Western blot of acetylated α-tubulin in PC-3 cells; format: cell-based, human; details: 18 h
Procedure, shortened: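 PC-3 cells seeded overnight in complete medium, then treated 18 h with test compound (10 doses, threefold dilution). Washed with PBS and lysed in 1× SDS sample buffer. Lysates resolved on 12% Bis-Tris SDS-PAGE and transferred to nitrocellulose. Blocked 1 h in 3% nonfat milk, probed overnight with anti-acetyl-tubulin and a fluorescent secondary, scanned, then reprobed for total α-tubulin. One of three experiments shown.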

HDAC4 = HDAC4 (Homo sapiens, UniProt P56524); experiment: HDAC biochemical assay
HDAC3 = HDAC3 (Homo sapiens, UniProt O15379); experiment: HDAC biochemical assay
HDAC5 = HDAC5 (Homo sapiens, UniProt Q9UQL6); experiment: HDAC biochemical assay
HDAC6 = target: T1, HDAC6 (Homo sapiens, UniProt Q9UBN7); experiment: HDAC biochemical assay; details: AMC-labeled peptide substrate
T1 sequence (Q9UBN7 1-1215): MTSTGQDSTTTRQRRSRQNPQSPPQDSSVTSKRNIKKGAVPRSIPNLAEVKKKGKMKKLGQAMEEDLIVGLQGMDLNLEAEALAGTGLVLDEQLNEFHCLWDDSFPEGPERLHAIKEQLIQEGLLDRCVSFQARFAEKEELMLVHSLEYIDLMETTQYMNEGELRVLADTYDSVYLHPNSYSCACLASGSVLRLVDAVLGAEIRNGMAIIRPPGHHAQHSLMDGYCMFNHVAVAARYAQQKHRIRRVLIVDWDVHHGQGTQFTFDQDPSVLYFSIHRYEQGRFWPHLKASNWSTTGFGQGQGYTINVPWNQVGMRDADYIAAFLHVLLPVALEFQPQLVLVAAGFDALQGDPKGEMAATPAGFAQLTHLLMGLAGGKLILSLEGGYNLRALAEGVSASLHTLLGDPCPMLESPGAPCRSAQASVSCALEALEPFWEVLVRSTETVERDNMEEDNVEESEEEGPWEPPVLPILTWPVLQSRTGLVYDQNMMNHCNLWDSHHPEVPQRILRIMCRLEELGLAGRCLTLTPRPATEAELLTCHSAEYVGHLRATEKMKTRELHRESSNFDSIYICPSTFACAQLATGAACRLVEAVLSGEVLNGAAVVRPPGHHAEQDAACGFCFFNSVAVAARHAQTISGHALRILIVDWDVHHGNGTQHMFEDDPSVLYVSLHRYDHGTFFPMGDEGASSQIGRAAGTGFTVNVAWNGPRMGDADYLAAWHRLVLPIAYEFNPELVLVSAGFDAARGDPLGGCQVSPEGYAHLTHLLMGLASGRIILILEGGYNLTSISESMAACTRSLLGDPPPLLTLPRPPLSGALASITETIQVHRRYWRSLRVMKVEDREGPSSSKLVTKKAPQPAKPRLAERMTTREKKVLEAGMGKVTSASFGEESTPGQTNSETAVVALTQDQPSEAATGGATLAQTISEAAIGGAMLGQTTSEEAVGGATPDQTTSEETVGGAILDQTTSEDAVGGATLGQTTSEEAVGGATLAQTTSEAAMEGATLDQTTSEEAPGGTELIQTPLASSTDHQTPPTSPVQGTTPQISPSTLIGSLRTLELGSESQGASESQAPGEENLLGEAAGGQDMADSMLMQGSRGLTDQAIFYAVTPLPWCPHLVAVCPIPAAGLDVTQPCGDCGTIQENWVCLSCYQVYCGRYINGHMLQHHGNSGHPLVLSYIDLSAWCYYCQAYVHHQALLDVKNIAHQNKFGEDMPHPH

HDAC2 = HDAC2 (Homo sapiens, UniProt Q92769); experiment: HDAC biochemical assay
HDAC1 = HDAC1 (Homo sapiens, UniProt Q13547); experiment: HDAC biochemical assay
11 HDACs = experiment: HDAC biochemical assay, panel statements; details: up to 10 µM dose
HDAC7 = target: T2, HDAC7 (Homo sapiens, UniProt Q8WUI4); experiment: HDAC biochemical assay
T2 sequence (Q8WUI4 1-952): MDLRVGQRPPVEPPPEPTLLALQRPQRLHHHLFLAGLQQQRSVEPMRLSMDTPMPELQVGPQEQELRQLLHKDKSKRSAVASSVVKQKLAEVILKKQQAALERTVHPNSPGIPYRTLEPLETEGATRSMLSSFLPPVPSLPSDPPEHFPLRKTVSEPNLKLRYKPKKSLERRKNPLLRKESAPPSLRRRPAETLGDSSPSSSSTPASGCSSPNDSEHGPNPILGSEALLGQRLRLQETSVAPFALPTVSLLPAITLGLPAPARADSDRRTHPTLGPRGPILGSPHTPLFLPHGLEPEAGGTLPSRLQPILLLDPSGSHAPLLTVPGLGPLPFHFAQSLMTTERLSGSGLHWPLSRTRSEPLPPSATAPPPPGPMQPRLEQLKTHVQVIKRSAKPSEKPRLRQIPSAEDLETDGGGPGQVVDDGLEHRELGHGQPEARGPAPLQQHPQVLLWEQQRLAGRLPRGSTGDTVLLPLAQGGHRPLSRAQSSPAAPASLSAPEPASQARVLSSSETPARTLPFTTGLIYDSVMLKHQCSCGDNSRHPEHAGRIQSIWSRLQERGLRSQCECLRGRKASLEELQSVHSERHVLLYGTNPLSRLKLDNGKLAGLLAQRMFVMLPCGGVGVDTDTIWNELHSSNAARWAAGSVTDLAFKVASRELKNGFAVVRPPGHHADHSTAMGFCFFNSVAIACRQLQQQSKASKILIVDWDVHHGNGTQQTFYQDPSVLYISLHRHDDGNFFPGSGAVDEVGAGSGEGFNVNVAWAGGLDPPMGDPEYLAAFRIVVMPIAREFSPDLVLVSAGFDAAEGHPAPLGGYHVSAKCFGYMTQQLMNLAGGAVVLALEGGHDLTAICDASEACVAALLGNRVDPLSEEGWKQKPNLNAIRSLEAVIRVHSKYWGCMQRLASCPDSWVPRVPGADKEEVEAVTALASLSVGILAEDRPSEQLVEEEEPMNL

HDAC8 = target: T3, HDAC8 (Homo sapiens, UniProt Q9BY41); experiment: HDAC biochemical assay; details: RHKAcKAc-AMC substrate
T3 sequence (Q9BY41 1-377): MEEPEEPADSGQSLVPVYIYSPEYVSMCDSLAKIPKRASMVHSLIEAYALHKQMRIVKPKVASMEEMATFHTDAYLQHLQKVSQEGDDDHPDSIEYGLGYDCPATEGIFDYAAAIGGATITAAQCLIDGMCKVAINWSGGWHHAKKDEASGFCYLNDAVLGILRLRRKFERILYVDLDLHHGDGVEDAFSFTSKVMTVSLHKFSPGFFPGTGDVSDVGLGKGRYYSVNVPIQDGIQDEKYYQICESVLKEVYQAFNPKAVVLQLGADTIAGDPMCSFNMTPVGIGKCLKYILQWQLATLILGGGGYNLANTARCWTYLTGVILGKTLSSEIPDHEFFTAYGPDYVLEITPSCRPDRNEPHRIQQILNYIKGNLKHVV

[2] = system: histone H3 acetylation in PC-3 cells; experiment: Western blot of histone H3 acetylation in PC-3 cells; format: cell-based, human; details: data not shown
several HDAC subtypes = experiment: Primary screening at 10 µM in HDAC enzymatic assay; format: biochemical; details: 10 µM of compound
Procedure, shortened: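 Recombinant HDACs run with fluorogenic AMC peptides: RHKKAc-AMC for HDAC1, 2, 3, 6, 10 and 11; RHKAcKAc-AMC for HDAC8; acetyl-Lys(trifluoroacetyl)-AMC for HDAC4, 5, 7 and 9. Substrate then added; developer digests deacetylated product; AMC fluorescence read.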

HDAC9 = HDAC9 (Homo sapiens, UniProt Q9UKV0); experiment: HDAC biochemical assay
HDAC11 = target: T4, HDAC11 (Homo sapiens, UniProt Q96DB2); experiment: HDAC biochemical assay
T4 sequence (Q96DB2 1-347): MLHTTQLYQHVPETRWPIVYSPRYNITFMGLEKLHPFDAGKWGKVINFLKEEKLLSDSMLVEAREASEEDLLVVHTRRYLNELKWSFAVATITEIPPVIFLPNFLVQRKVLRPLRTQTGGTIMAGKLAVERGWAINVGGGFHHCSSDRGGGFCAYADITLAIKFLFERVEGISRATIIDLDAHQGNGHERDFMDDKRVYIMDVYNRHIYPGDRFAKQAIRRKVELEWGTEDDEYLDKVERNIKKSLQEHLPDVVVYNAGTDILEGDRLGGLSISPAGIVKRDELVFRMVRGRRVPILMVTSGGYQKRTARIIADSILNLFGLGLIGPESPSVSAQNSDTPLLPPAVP

HDAC10 = target: T5, HDAC10 (Homo sapiens, UniProt Q969S8); experiment: HDAC biochemical assay
T5 sequence (Q969S8 1-669): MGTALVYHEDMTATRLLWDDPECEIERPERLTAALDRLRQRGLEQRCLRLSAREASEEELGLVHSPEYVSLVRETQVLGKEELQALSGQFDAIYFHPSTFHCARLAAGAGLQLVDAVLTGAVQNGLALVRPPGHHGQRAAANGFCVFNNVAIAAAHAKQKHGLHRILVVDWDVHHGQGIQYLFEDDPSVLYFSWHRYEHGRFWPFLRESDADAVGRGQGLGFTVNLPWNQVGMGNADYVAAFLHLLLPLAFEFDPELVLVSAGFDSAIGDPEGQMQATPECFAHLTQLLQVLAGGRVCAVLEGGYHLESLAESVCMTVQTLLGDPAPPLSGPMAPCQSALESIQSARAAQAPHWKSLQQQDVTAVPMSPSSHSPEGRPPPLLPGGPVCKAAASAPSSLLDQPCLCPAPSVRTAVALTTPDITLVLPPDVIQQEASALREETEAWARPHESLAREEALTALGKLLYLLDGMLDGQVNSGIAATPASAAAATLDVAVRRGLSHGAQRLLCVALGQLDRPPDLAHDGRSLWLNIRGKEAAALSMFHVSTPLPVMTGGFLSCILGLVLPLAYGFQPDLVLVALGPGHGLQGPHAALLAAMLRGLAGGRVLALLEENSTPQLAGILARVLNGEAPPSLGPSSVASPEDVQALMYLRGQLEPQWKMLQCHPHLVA

HDAC3, sequence (O15379 whole entry): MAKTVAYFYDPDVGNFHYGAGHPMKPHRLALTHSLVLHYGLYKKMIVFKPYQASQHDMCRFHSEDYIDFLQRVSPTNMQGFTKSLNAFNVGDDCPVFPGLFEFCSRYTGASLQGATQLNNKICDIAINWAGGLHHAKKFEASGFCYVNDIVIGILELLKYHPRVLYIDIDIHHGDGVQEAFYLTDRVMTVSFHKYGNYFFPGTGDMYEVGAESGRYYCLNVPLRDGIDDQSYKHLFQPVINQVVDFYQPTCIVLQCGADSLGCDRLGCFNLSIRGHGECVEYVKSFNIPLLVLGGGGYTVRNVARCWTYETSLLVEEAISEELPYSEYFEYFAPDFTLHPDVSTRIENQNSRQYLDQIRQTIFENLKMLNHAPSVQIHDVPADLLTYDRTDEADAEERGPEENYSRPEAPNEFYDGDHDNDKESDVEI
HDAC3, sequence (Q9Y618 395-489 partner limits assumed): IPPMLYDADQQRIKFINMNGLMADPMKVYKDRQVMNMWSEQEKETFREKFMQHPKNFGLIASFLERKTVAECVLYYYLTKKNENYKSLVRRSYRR
HDAC4, sequence (P56524 whole entry): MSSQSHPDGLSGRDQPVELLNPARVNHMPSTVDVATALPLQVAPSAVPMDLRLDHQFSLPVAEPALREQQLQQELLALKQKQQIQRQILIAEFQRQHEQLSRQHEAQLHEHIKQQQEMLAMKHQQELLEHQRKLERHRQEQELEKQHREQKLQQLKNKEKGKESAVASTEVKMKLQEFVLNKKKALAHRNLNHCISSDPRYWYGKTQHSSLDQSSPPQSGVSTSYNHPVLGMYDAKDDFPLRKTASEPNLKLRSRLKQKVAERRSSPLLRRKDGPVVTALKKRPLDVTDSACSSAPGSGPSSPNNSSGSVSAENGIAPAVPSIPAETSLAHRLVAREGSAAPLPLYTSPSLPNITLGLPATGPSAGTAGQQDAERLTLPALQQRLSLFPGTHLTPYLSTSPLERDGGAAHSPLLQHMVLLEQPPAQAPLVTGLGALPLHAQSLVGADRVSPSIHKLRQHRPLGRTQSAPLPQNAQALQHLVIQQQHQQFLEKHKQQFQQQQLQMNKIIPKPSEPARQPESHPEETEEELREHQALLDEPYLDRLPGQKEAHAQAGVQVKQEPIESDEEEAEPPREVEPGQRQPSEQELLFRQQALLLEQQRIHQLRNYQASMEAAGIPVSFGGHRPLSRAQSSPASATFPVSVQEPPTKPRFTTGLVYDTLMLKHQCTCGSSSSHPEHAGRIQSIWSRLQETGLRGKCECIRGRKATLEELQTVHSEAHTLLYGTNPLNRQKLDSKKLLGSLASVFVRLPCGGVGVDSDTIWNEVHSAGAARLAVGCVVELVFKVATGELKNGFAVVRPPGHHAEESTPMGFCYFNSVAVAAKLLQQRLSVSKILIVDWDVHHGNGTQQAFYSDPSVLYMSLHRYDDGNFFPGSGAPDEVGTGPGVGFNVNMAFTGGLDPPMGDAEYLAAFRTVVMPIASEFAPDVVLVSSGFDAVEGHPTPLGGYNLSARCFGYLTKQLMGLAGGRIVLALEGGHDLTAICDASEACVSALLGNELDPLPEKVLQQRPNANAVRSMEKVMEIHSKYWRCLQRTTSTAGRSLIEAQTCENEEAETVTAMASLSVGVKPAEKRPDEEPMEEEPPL
HDAC1, sequence (Q13547 whole entry): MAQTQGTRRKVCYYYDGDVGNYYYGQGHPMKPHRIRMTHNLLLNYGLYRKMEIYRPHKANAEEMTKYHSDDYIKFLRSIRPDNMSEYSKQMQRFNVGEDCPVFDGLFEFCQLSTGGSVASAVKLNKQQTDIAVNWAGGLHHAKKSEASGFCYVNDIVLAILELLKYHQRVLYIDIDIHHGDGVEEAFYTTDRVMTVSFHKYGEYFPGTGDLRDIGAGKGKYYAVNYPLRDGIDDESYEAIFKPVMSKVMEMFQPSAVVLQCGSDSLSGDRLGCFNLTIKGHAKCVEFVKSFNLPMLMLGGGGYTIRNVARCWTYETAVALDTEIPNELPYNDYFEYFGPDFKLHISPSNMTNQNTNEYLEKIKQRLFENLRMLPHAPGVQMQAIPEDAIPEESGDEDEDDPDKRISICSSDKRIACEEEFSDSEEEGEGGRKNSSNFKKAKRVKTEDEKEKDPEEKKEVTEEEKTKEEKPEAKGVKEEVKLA
HDAC9, sequence (Q9UKV0 whole entry): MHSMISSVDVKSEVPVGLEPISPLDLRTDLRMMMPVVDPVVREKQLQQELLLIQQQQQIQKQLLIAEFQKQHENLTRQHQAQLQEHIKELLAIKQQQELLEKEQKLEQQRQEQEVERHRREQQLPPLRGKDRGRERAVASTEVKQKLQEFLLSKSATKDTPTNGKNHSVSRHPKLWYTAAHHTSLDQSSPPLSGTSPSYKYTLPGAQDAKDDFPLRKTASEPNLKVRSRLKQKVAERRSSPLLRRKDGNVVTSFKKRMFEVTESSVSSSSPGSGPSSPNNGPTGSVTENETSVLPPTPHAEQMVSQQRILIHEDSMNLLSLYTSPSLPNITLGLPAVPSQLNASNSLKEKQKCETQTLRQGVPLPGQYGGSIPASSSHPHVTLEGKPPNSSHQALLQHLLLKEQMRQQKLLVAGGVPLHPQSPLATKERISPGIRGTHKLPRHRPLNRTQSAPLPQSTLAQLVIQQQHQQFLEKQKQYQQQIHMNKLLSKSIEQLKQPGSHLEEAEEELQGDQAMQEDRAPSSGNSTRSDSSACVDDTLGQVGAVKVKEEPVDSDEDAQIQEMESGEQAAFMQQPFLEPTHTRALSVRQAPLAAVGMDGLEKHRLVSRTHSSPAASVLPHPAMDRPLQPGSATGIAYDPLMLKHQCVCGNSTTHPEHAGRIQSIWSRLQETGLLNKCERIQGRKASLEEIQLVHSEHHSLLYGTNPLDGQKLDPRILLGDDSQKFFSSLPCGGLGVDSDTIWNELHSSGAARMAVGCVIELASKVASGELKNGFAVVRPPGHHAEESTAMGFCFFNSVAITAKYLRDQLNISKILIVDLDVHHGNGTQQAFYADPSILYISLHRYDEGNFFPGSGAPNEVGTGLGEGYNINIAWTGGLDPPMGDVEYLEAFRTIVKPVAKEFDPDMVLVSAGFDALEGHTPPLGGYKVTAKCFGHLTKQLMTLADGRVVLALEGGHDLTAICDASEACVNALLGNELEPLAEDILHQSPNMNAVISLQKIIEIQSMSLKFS
HDAC2, sequence (Q92769 whole entry): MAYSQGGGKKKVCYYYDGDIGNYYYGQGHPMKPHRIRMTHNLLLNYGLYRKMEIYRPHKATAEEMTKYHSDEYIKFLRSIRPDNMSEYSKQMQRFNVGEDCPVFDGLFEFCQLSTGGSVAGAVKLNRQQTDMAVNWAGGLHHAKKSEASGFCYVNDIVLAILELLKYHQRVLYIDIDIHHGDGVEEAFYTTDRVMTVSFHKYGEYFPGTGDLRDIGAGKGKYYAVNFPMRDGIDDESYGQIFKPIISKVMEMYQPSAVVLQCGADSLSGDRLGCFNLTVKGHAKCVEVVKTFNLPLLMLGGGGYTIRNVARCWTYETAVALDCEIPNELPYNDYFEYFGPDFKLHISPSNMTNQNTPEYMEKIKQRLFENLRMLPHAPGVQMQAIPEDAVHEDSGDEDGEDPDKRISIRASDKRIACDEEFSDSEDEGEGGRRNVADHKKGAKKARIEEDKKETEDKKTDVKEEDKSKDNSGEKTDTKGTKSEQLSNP
HDAC5, sequence (Q9UQL6 whole entry): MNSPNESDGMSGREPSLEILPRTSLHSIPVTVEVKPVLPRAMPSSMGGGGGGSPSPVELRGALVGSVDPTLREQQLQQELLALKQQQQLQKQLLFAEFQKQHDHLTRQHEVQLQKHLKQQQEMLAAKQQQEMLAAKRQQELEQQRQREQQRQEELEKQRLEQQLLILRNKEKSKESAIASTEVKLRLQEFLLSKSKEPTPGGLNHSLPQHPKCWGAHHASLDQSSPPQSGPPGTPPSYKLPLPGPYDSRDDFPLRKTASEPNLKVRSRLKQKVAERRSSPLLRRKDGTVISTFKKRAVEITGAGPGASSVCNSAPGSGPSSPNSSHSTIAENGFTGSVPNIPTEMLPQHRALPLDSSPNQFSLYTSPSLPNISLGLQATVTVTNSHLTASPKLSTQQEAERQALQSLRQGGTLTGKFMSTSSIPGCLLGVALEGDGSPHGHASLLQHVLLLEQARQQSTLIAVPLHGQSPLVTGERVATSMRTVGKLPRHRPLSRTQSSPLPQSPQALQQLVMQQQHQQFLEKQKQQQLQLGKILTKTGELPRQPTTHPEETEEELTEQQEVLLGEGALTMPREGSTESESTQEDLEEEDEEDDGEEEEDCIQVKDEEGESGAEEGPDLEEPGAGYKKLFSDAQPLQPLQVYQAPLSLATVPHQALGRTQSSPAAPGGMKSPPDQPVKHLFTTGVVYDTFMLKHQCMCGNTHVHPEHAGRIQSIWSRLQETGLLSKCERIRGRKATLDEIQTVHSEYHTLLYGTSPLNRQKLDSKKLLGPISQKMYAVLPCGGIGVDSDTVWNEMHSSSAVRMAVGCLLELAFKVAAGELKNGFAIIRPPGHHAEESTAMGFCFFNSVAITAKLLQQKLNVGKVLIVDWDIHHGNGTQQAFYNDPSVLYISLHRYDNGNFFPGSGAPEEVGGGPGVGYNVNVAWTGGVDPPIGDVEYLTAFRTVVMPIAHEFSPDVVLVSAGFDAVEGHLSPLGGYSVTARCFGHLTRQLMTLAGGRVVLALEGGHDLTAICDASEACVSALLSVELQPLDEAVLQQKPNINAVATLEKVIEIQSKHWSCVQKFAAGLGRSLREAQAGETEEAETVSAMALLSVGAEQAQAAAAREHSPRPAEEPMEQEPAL

O=C(CCCCCCNC(=O)c1cnc(N(c2ccccc2)c2ccccc2)nc1)NO [ACY-1215]
acetylated α-tubulin level [1]: significantly increased

O=c1c2ccccc2[se]n1-c1ccccc1 [Ebselen, 2-phenyl-1,2-benzisoselenazol-3(2H)-one]
IC50 (HDAC4): > 10 µM
IC50 (HDAC3): > 10 µM
IC50 (HDAC5; HDAC5 IC50, biochemical HDAC assay, acetyl-Lys(trifluoroacetyl)-AMC substrate): 3.49 µM
IC50 (HDAC6): 6.99 µM
IC50 (HDAC2): > 10 µM
IC50 (HDAC1): > 10 µM
inhibition of the other HDAC subtypes (other than HDAC5, HDAC6, HDAC8, HDAC9) (11 HDACs): no significant inhibition
IC50 (HDAC7): > 10 µM
IC50 (HDAC8): 1.2 µM and 1.21 µM
effect on acetylation/deacetylation of histone H3 [2]: not observed
inhibition in primary screening (several HDAC subtypes): > 50%
IC50 (HDAC9; HDAC9 IC50, biochemical HDAC assay, acetyl-Lys(trifluoroacetyl)-AMC substrate): 3.75 µM
IC50 (HDAC11): > 10 µM
acetylated α-tubulin level [1]: not observed
IC50 (HDAC10): > 10 µM

Cc1ccccc1-n1sc2cc(F)ccc2c1=O [Thr101, 6-Fluoro-2-o-tolylbenzo[d] isothiazol-3(2H)-one]
IC50 (HDAC4): 6.07 µM
IC50 (HDAC3): 4.24 µM
IC50 (HDAC5): 1.57 µM
IC50 (HDAC6): 4.14 µM
IC50 (HDAC2): > 10 µM
IC50 (HDAC1; HDAC1 IC50, biochemical HDAC assay, AMC-labeled peptide substrate): 3.62 µM
IC50 (HDAC7): 3.43 µM
IC50 (HDAC9): 3.77 µM
IC50 (HDAC11): > 10 µM
IC50 (HDAC10): > 10 µM
